Most compounds without a hit are left out; they make up all but 1.9% or so of the library.
MC4R antagonist = human MC4R antagonism in cAMP assay | P32245 | MC4R-expressing cells, MTII-stimulated cAMP, LANCE TR-FRET | inhibition, % at 6.5 µM | 360,000 tested, 0.48% active | AID 540295;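 active = inhibition above its plate's cutoff, the mean of tested wells on that plate plus 3 SD, cut at about 29% in these data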
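Material: human MC4R-expressing U2OS cells. Probe or stimulus: Melanotan II challenge. Dosing: 6.5 µM single dose. Times: 30-min compound, 1-h challenge, 1-h detection, room temperature. Technique: TR-FRET with Eu-cAMP and labeled anti-cAMP, 671 nm. Replication: singlicate.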
NOD2-RIPK2 inh = NOD2-RIPK2 protein interaction inhibition; CHO BLA complementation NOD2-RIPK2, CCF4 ratio; 360,000 tested, 0.38% active; AID 624267; inhibition, % at 4.98 µM; in the data active = inhibition above about 21%
Target sequence (O43353 whole entry, looked up): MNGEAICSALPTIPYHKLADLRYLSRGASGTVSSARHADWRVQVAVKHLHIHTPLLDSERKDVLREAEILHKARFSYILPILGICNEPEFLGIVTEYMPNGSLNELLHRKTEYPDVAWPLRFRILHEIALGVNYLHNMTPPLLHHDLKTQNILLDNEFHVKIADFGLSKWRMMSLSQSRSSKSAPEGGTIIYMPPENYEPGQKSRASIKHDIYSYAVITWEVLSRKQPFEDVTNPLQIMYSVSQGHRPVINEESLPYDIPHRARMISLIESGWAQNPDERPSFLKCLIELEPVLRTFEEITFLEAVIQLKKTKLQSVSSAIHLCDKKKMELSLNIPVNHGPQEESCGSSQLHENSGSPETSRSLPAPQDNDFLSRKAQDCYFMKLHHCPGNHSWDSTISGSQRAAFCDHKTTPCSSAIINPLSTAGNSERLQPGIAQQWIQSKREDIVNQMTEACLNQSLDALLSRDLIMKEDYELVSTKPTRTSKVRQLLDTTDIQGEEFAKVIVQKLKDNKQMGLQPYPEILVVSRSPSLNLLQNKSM
MC4R ag barr = human MC4R agonism via beta-arrestin; U2OS MC4R beta-arrestin complementation, luminescence; percent of melanotan II response, DMSO zero; activation, % at 8.9 µM; 360,000 tested, 0.98% active; AID 540308;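 active = activation above a per-plate cutoff, the mean activation of sample wells on that plate plus 3 SD, cut at about 8% in these data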
TLR4 MyD88 comp = blocks binding of human TLR4 to MyD88; O00206+Q99836; HeLa CL3-4 TLR4/MyD88 BLA complementation, FRET ratio; inhibition, % at 8.4 µM; 200,000 tested, 0.18% active; AID 861; in the data active = inhibition above about 25%
TLR9-MyD88 inh = inhibitors of human TLR9-MyD88 binding | Q9NR96+Q99836 | CHO BLA complementation TLR9-MyD88, CCF4 FRET ratio | inhibition, % at 4.98 µM | 340,000 tested, 0.21% active;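 active = inhibition above the mean over all tested compounds plus 3 SD, cut at about 21% in these data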
NTR1 ag = activates human neurotensin receptor 1. P30989. NTR1-U2OS beta-arrestin-GFP spot imaging, agonist mode. activation, % at 20 µM. 330,000 tested, 0.17% active. AID 493036;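 active = activation at or above 40% of the spot to cytoplasm intensity ratio, with at least 20 cells analyzed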
U2OS cAMP counter = U2OS forskolin cAMP inhibition counter-screen; shares compounds with MC4R antagonist; AID 602193; inhibition, % at 6.5 µM; 1,600 tested, 26% active; parental U2OS, LANCE TR-FRET;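 active = mean inhibition over triplicates above the low-control well mean plus 3 SD, set per campaign, cut at about 13% in these data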;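 also: signal is single emission at 671 nm which falls as cellular cAMP rises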
MC4R cAMP antag = human MC4R cAMP antagonism confirmation | shares compounds with MC4R antagonist | MC4R-expressing cells, MTII-stimulated cAMP, TR-FRET | inhibition, % at 6.5 µM | 1,600 tested, 27% active | AID 602195; in the data active = inhibition above about 29%
Of the large screens only hits and unclear results are named; the others gave an inactive call (follow-up assays come after a bar, where shown).

COc1ccc(C2C(CC(=O)O)=C(O)C(=O)N2c2ccccc2)cc1 (stereo not drawn)	none
N/C(=N\OC(=O)c1ccc(Cl)c([N+](=O)[O-])c1)c1ccccn1	MC4R antagonist 47.8 | U2OS cAMP counter 28.3 | MC4R cAMP antag 39.9
CCC(C)NS(=O)(=O)c1ccc(S(=O)(=O)N(CCc2ccc(OC)c(OC)c2)Cc2cccs2)cc1 (stereo not drawn)	MC4R antagonist 32.3 | U2OS cAMP counter inactive | MC4R cAMP antag inactive
O=C(COC(=O)c1cnc(Cl)c(Cl)c1)NCCC1=CCCCC1	MC4R antagonist 37.9 | U2OS cAMP counter 27.6 | MC4R cAMP antag 35.7
O=C(NCc1ccccc1Br)C1CCCO1 (stereo not drawn)	none (no result: TLR4 MyD88 comp)
NC(=O)c1ccc(NCC2COc3ccccc3O2)c([N+](=O)[O-])c1 (stereo not drawn)	MC4R antagonist 36.1 | U2OS cAMP counter inactive | MC4R cAMP antag inactive
Cc1ccc(C)c(NC(=O)c2sc(Cl)nc2-c2ccccc2)c1	MC4R antagonist 37 | U2OS cAMP counter 15 | MC4R cAMP antag 32
O=C(Nc1nnc(-c2ccccc2)s1)c1ccc(Cl)c(S(=O)(=O)N2CCOCC2)c1	none (no result: MC4R antagonist, NOD2-RIPK2 inh, MC4R ag barr, TLR9-MyD88 inh, NTR1 ag)
O=C(Nc1nc(-c2ccccn2)cs1)c1cc(Cl)ccc1[N+](=O)[O-]	MC4R antagonist 29.1 | U2OS cAMP counter 32.2 | MC4R cAMP antag inactive
CCOC(=O)N1CCN(C(=O)c2cc3c(-c4cccc(OC)c4)nn(C)c3s2)CC1	MC4R antagonist 29.9 (no result: TLR4 MyD88 comp) | U2OS cAMP counter inactive | MC4R cAMP antag inactive
O=C1/C(=C/c2ccc([N+](=O)[O-])cc2)C=C(c2ccccc2)N1c1ccccc1	none
COc1ccc(OC)c(-c2csc(NC(=O)COC(=O)c3ccc(NC(=O)CC#N)cc3)n2)c1	none (no result: TLR4 MyD88 comp)
COc1ccc(-c2c3c([nH]c(=S)c2C#N)CCC3)cc1	MC4R antagonist 88.0 (no result: NTR1 ag) | U2OS cAMP counter 20.1 | MC4R cAMP antag 35.3
CC(Sc1nncs1)C(=O)NCC(=O)Nc1ccc(F)c(F)c1F (stereo not drawn)	none
CN(Cc1ccc(C(C)(C)C)cc1)C(=O)Cc1ccc(S(=O)(=O)N2CCOCC2)s1	none (no result: TLR4 MyD88 comp)
O=C(NC(Cc1c[nH]c2ccccc12)C(=O)N/N=C/c1ccc(Cl)cc1)c1cccs1 (stereo not drawn)	MC4R antagonist 30 | U2OS cAMP counter inactive | MC4R cAMP antag inactive
O=C(Nc1nnc(-c2ccccc2)s1)c1cc(S(=O)(=O)N2CCOCC2)c(Cl)cc1Cl	MC4R antagonist 32.4 | U2OS cAMP counter inactive | MC4R cAMP antag inactive
COc1cc(/C=C2\CC/C(=C\c3cc(OC)c(OC)c(OC)c3)C2=O)cc(OC)c1OC	none
CCc1cc(=O)oc2cc(OC(=O)CN3C(=O)NC4(CCCC4)C3=O)ccc12	none (no result: TLR4 MyD88 comp)
COc1ccccc1CNC(=O)CN1C(=O)NC2(CCCCCCC2)C1=O	none (no result: TLR4 MyD88 comp)
Cc1ccc(C2=NN(C(=O)CCC(=O)O)C(c3cn(-c4ccccc4)nc3-c3ccc(C)cc3)C2)cc1 (stereo not drawn)	none
COC(=O)c1sc(N)c(C(=O)OC)c1COC(=O)CNS(=O)(=O)c1ccc(C)c(C)c1	MC4R antagonist 31.6 | U2OS cAMP counter inactive | MC4R cAMP antag inactive
CCCc1nnc(NC(=O)CC(C)c2ccccc2)s1 (stereo not drawn)	MC4R antagonist 30 (no result: TLR4 MyD88 comp) | U2OS cAMP counter inactive | MC4R cAMP antag inactive
COCCn1c(=O)[nH]c(=O)c2c1nc(-c1ccc(-c3ccc(Cl)cc3[N+](=O)[O-])o1)n2Cc1ccccc1	none
CCOc1ccc(S(=O)(=O)N2CCCC(C(=O)NCc3ccccn3)C2)cc1Cl (stereo not drawn)	none (no result: TLR4 MyD88 comp)
O=S(=O)(NCc1ccco1)c1cnc(Cl)c(Br)c1	MC4R antagonist 41.9 | U2OS cAMP counter 30.5 | MC4R cAMP antag 66.7
c1csc(C(c2nnnn2C2CCCC2)N2CCCC3(CCCCC3)C2)c1 (stereo not drawn)	none
COC(=O)COc1ccc(S(=O)(=O)N2CCN(c3ccc(OC)cc3)CC2)cc1	MC4R antagonist 30.1 | U2OS cAMP counter 17.9 | MC4R cAMP antag 46.4
O=C(/C=C/c1cccs1)N1CCC2(CC1)Oc1ccc(Cl)cc1C(=O)C21CC(c2cccnc2)=NO1 (stereo not drawn)	MC4R antagonist 29 (no result: TLR4 MyD88 comp) | U2OS cAMP counter inactive | MC4R cAMP antag inactive
CCOC(=O)Cn1c(=O)oc2cc(S(=O)(=O)N3CCc4ccccc43)ccc21	MC4R antagonist 30 | U2OS cAMP counter inactive | MC4R cAMP antag inactive
COC(=O)c1ccc(OCC(=O)Nc2ccsc2C(=O)OC)cc1	none
O=C(COC(=O)c1cnc(Cl)c(Cl)c1)NC1CCCC1	MC4R antagonist 29.4 (no result: TLR4 MyD88 comp, NTR1 ag) | U2OS cAMP counter 22.1 | MC4R cAMP antag 32.6
CC(C)CNS(=O)(=O)c1ccc(S(=O)(=O)N2CCN(C3CCCC3)CC2)cc1	none (no result: TLR4 MyD88 comp)
CS(=O)c1nc(-c2ccc(Br)cc2)cc(-c2ccccc2)c1C#N (stereo not drawn)	MC4R antagonist 57.0, NTR1 ag 65.6 | U2OS cAMP counter inactive | MC4R cAMP antag 65.7
O=C(Nc1ccc(Cl)c([N+](=O)[O-])c1)Nc1nc2ccccc2s1	none (no result: MC4R antagonist, NOD2-RIPK2 inh, MC4R ag barr, TLR4 MyD88 comp, TLR9-MyD88 inh)
CCN(CC)C(=O)OCCc1cc2ccccc2c(=O)o1	none (no result: TLR4 MyD88 comp)
CCCC(=O)NC(=S)Nc1ccccc1N1CCOCC1	none
CC(=O)Nc1cc(-c2ccc(N3CCN(C)CC3)cc2)cn2c(-c3ccccc3)cnc12	none (no result: TLR4 MyD88 comp, TLR9-MyD88 inh, NTR1 ag)
CN(C(=O)COC(=O)c1cnc(Cl)c(Cl)c1)C1CCCCC1	MC4R antagonist 39.5 (no result: TLR4 MyD88 comp) | U2OS cAMP counter 21.6 | MC4R cAMP antag 39.3
CSCCC(Nc1ncnc2ccc(Br)cc12)C(=O)O (stereo not drawn)	MC4R antagonist 30.8 | U2OS cAMP counter inactive | MC4R cAMP antag inactive
COc1ccc([N+](=O)[O-])c(C=CC(=O)c2ccccn2)c1	MC4R antagonist 30 (no result: TLR4 MyD88 comp, NTR1 ag) | U2OS cAMP counter inactive | MC4R cAMP antag inactive
COc1ccccc1NC(=O)c1nc(S(=O)(=O)Cc2ccccc2)ncc1Cl	none (no result: TLR4 MyD88 comp)
CC(NCc1cccc(OCc2ccccc2)c1)C(O)c1ccccc1 (stereo not drawn)	none
Cc1nc(SCCC(=O)O)c2ccccc2n1	MC4R antagonist 54.5 | U2OS cAMP counter 19.3 | MC4R cAMP antag 34.5
CN(C(=O)CN1C(=O)NC2(CCc3ccccc32)C1=O)C1CCCCC1 (stereo not drawn)	none (no result: TLR4 MyD88 comp, TLR9-MyD88 inh)
Cc1ccc(OC(=O)c2sc(Cl)nc2C)cc1C	MC4R antagonist 36.0 | U2OS cAMP counter 15.6 | MC4R cAMP antag 37.2
O=C(CSc1c2c(nc3cc(Cl)ccc13)CCCC2)NCCN1CCOCC1	MC4R antagonist 30 | U2OS cAMP counter inactive | MC4R cAMP antag inactive
c1ccc(-c2noc(CN3CCCC(OCc4ccccn4)C3)n2)cc1 (stereo not drawn)	MC4R antagonist 31 | U2OS cAMP counter inactive | MC4R cAMP antag inactive
CCN1C(=O)[C@H]2[C@H]3CN=C(SCc4ccc(C(=O)OC)cc4)N3[C@@](C)(C(=O)OC)[C@H]2C1=O	none (no result: TLR4 MyD88 comp)
